In one data set the test system is Escherichia coli. Briefly: Antibacterial activity against Escherichia coli ATCC 25922 assessed as reduction in bacterial growth incubated for 18 to 20 hrs by broth microdilution assay. The data set is classed as functional. (In general: Dilution methods test growth across graded concentrations, often in twofold steps.)
The test system of the next data set is Staphylococcus aureus. Briefly: Antibacterial activity against Staphylococcus aureus ATCC 25923 assessed as reduction in bacterial growth incubated for 18 to 20 hrs by broth microdilution assay. The data set is classed as functional.
Data set [1] in a line: Solubility of the compound in HEPES buffer in presence of human N-terminal polyHis-tagged SerRS expressed in Escherichia coli BL21 (DE3) at 1000 uM. The data set is classed as physicochemical.
Data set [2] addresses T1, Serine--tRNA ligase (Escherichia coli (strain K12), UniProt P0A8L1). Nature of the data set: Binding affinity to C-terminal His10-tagged Escherichia coli B ER2560 SerRS expressed in Lemo21(DE3) SerRS assessed as affinity constant for second binding site by isothermal titration calorimetry. On the technique in general: Isothermal titration calorimetry measures the heat released or taken up as one component is titrated into another.

Data set [3] addresses T1, Serine--tRNA ligase. Briefly: Binding affinity to C-terminal His10-tagged Escherichia coli B ER2560 SerRS expressed in Lemo21(DE3) SerRS assessed as affinity constant for first binding site by isothermal titration calorimetry.
Data set [4] addresses Serine--tRNA ligase (Escherichia coli (strain K12)) (UniProt P0A8L1). Briefly: Binding affinity to C-terminal His10-tagged Escherichia coli B ER2560 SerRS expressed in Lemo21(DE3) SerRS assessed as binding stoichiometry at 2:1 ratio of compound to protein by isothermal titration calorimetry. The essentials:
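E. coli SerRS was purified by gel filtration and dialysed overnight at 4 °C into 20 mM Tris-HCl pH 7.5, 200 mM NaCl. Ligands were made up in the same buffer and all solutions degassed. ITC ran at 25 °C: 7 µM protein in the cell was titrated with 140 µM ligand by 2 µl then 26 × 10 µl injections (20 s each, 120 s apart). Stoichiometry N came from iterative isotherm fitting; runs were in triplicate.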

Data set [5] deals with T1, Serine--tRNA ligase. Nature of the data set: Binding affinity to C-terminal His10-tagged Escherichia coli B ER2560 SerRS expressed in Lemo21(DE3) SerRS assessed as dissociation constant by isothermal titration calorimetry.
Data set [6] in a line: Selectivity index, ratio of IC50 for human N-terminal polyHis-tagged SerRS expressed in Escherichia coli BL21 (DE3) to IC50 for C-terminal His10-tagged Staphylococcus aureus seg50 SerRS expressed in Lemo21(DE3).
A short description of data set [7]: Selectivity index, ratio of IC50 for human N-terminal polyHis-tagged SerRS expressed in Escherichia coli BL21 (DE3) to IC50 for C-terminal His10-tagged Escherichia coli B ER2560 SerRS expressed in Lemo21(DE3).
For data set [8], the target named is Serine--tRNA ligase (Staphylococcus aureus (strain NCTC 8325 / PS 47), UniProt P95689). Briefly: Inhibition of C-terminal His10-tagged Staphylococcus aureus seg50 SerRS expressed in Lemo21(DE3) using Ap4A as substrate in presence of serine by leuconostoc mesenteroides hexokinase/glucose 6-Phosphate dehydrogenase coupled UV-visible spectrophotometry. The essentials: (§1)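 Continuous coupled spectrophotometric assay of the adenylate formation step with thrombin-cleaved, gel-filtered SerRS. Buffer is 50 mM HEPES pH 7.6 with 10 mM MgCl2, 50 mM KCl, 1 mM DTT and 10% DMSO. It also holds 10 mM glucose, 0.5 mM NADP+, yeast hexokinase and L. mesenteroides G6PDH. IC50 by non-linear regression.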
Chain of Serine--tRNA ligase (Staphylococcus aureus (strain NCTC 8325 / PS 47), UniProt P95689) (P95689 whole entry): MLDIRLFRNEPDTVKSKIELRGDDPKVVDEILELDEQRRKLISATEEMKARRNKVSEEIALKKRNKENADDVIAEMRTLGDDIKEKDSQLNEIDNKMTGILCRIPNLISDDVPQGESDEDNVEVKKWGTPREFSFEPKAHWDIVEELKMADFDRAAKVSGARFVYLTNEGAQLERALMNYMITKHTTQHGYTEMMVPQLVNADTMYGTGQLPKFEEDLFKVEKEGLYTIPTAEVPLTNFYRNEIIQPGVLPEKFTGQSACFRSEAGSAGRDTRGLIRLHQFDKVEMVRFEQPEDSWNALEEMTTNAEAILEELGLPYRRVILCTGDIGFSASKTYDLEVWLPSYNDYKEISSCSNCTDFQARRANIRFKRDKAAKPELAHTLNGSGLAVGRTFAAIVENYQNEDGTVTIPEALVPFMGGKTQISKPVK

For data set [9], the target named is T1, Serine--tRNA ligase. Nature of the data set: Inhibition of C-terminal His10-tagged Escherichia coli B ER2560 SerRS expressed in Lemo21(DE3) using Ap4A as substrate in presence of serine by leuconostoc mesenteroides hexokinase/glucose 6-Phosphate dehydrogenase coupled UV-visible spectrophotometry. An outline of the steps:
as §1

9 molecules from ChEMBL document CHEMBL4414626, “Structure-Guided Enhancement of Selectivity of Chemical Probe Inhibitors Targeting Bacterial Seryl-tRNA Synthetase” (J Med Chem, 2019) can be followed below.

Each structure is given as a SMILES string. The source made the active and inactive calls. No cut-off for these calls is given here.

T1 sequence (P0A8L1 whole entry): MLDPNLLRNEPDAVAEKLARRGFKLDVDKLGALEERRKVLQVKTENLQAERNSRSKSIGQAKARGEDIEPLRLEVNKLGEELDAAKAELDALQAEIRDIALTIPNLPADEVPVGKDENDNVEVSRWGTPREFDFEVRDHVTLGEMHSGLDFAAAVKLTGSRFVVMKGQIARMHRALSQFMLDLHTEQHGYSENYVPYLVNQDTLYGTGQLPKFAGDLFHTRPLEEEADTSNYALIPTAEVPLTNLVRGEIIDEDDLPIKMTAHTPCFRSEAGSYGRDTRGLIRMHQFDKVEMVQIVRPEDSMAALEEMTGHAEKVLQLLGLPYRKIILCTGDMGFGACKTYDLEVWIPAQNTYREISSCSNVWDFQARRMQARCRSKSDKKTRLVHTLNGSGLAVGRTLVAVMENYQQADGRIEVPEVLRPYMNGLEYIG
Chain of Serine--tRNA ligase (Escherichia coli (strain K12)) (P0A8L1 whole entry, looked up): as the sequence (P0A8L1 whole entry) above

A word on the MIC: it is the lowest concentration that inhibits growth of the organism. On to `Nc1nc(-c2ccsc2)nc2c1ncn2[C@@H]1O[C@H](COS(=O)(=O)NC(=O)[C@@H](N)CO)[C@@H](O)[C@H]1O`, for which the MIC in the data set with Escherichia coli and in the data set on Staphylococcus aureus was more than 256 µg/mL throughout. Further, the solubility result in data set [1] is recorded as “Insoluble”.
Consider `Nc1nc(-c2ccccc2)nc2c1ncn2[C@@H]1O[C@H](COS(=O)(=O)NC(=O)[C@@H](N)CO)[C@@H](O)[C@H]1O`, for which the MIC with Escherichia coli and in the data set on Staphylococcus aureus was more than 256 µg/mL in each case.
For the molecule `Nc1nc(I)nc2c1ncn2[C@@H]1O[C@H](COS(=O)(=O)NC(=O)[C@@H](N)CO)[C@@H](O)[C@H]1O`, the MIC in the data set on Escherichia coli and in the data set on Staphylococcus aureus was more than 256 µg/mL each time.
Consider `C/C=C/c1nc(N)c2ncn([C@@H]3O[C@H](COS(=O)(=O)NC(=O)[C@@H](N)CO)[C@@H](O)[C@H]3O)c2n1`, for which the minimum inhibitory concentration (MIC) in the data set with Escherichia coli and with Staphylococcus aureus was more than 256 µg/mL throughout.
With `Nc1nc(Cl)nc2c1ncn2[C@@H]1O[C@H](COS(=O)(=O)NC(=O)[C@@H](N)CO)[C@@H](O)[C@H]1O`, the minimal inhibitory concentration (MIC) with Escherichia coli and in the data set on Staphylococcus aureus was more than 256 µg/mL in each case.
Usually Kd stands for the equilibrium constant for the complex coming apart. Turning to `Nc1nc(-c2cccnc2)nc2c1ncn2[C@@H]1O[C@H](COS(=O)(=O)NC(=O)[C@@H](N)CO)[C@@H](O)[C@H]1O`, the MIC with Escherichia coli and with Staphylococcus aureus was more than 256 µg/mL throughout. Further, the dissociation constant Kd is 1920 nM at Serine--tRNA ligase [2], 290 nM on Serine--tRNA ligase [3] and 290 to 1920 nM at Serine--tRNA ligase [5]. Besides, in [4], the outcome was Active. For the same molecule, the solubility result in data set [1] was “Insoluble”.
In the case of `Nc1ncnc2c1ncn2[C@@H]1O[C@H](COS(=O)(=O)NC(=O)[C@@H](N)CO)[C@@H](O)[C@H]1O`, the minimal inhibitory concentration (MIC) in the data set with Escherichia coli and in the data set with Staphylococcus aureus was more than 256 µg/mL each time. Further, the Ratio IC50 in data set [6] and in [7] was 10 in each case. For the same molecule, the outcome in [4] was Active. Moreover, on Serine--tRNA ligase [5], the Kd is 1.27 nM.
As for `Nc1nc(-c2ccco2)nc2c1ncn2[C@@H]1O[C@H](COS(=O)(=O)NC(=O)[C@@H](N)CO)[C@@H](O)[C@H]1O`, the MIC in the data set with Escherichia coli and in the data set on Staphylococcus aureus was more than 256 µg/mL in each case.
The IC50 is the midpoint of a concentration-inhibition curve. As to `CC1(C)O[C@@H]2[C@H](O1)[C@@H](CO)O[C@H]2n1cnc2c(N)nc(I)nc21`, the IC50 at Serine--tRNA ligase [8] stood at 231000 nM; on Serine--tRNA ligase [9], 285000 nM.
